Source: PubChem
Hits are enriched below; roughly 3% of the tested compounds scored in any of these assays.
SENP8 block-1 = inhibitors of human SENP8 protease. inhibition, % at 10 µM. Q96LD8. AID 2540. actives 1.2% (n = 330,000). purified SENP8, Z-RLRGG-aminoluciferin cleavage, luminescence; in the data active means inhibition above about 50%
SENP7 block = blocks the human protease SENP7. Q9BQF6. recombinant SENP7, Z-RLRGG-aminoluciferin luminescence, 40 min. inhibition, % at 5 µM. actives 1.5% (n = 330,000);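 active means inhibition above about 50% at the single test dose, limit read from the data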
SENP6 block = SENP6 protease inhibition | Q9GZR1 | Recombinant SENP6 catalytic domain, aminoluciferin luminescence | inhibition, % at 10 µM | actives 1.8% (n = 330,000) | AID 2599;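 active means inhibition above about 50% at the single tested dose, limit read from the data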
UBC13 inh = inhibitors of human UBC13 polyubiquitin chain formation | inhibition, % at 20 µM | TR-FRET | actives 0.47% (n = 330,000) | P61088 | AID 485273; in the data active means inhibition above about 45%, passing the limit was not always enough
SENP8 block-2 = inhibitors of human SENP8 protease. recombinant SENP8, Nedd8 substrate fluorescence. actives 0.64% (n = 360,000). Q96LD8. AID 602440. inhibition, % at 20 µM; in the data active means inhibition mostly above about 40%, no sharp cut-off; inactive means mostly below about 27%
Apaf-1 inh = human Apaf-1 inhibition; AID 489030; reconstituted apoptosome caspase-3 activity, DEVD-Rh110 fluorescence; actives 0.71% (n = 330,000); O14727; inhibition, % at 20 µM; active means inhibition of at least 40% at 20 µM
Target sequence (O14727 whole entry, looked up): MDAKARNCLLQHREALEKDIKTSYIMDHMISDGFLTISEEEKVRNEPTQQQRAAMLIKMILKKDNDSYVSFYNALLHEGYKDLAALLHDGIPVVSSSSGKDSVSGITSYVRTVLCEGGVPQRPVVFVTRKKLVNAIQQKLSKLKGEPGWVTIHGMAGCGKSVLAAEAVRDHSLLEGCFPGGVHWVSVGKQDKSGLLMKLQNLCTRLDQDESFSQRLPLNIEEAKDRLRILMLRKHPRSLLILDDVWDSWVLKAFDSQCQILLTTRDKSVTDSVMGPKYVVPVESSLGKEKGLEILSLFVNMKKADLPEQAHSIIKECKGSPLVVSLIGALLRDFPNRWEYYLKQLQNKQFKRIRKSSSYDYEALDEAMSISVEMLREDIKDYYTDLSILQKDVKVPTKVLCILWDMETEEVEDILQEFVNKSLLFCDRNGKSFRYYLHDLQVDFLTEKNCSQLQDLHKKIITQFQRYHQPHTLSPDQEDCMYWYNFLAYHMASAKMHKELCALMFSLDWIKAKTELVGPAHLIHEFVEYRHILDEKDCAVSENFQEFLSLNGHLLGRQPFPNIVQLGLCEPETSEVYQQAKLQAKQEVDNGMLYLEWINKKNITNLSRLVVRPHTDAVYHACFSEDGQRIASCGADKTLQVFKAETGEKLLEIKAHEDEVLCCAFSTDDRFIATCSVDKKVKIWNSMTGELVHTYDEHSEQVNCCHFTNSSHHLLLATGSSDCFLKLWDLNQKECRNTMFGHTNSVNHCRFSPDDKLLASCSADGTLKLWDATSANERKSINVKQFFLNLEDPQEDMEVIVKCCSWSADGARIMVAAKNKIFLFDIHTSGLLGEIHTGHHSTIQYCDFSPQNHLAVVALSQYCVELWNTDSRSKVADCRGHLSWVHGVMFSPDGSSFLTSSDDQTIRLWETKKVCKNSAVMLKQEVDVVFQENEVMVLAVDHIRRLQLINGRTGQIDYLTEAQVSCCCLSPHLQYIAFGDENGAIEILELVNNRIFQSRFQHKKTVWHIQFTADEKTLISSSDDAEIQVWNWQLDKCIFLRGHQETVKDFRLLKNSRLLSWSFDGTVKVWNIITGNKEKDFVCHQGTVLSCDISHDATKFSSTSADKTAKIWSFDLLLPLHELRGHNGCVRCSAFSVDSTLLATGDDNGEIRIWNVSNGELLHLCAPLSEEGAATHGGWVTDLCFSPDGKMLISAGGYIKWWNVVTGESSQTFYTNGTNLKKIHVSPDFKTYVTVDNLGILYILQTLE
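Material: reconstituted apoptosome with Apaf-1, cytochrome c, caspase-9, procaspase-3, dATP. Technique: Rh110 fluorescence intensity. Buffer or medium: pH 7.5 Hepes buffer with CHAPS, BSA, DTT. Times: 30 min plus 50 min, RT.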
SENP8 conf = human SENP8 inhibition, confirmed; AID 488912; shares compounds with SENP7 block; inhibition, % at 12.5 µM; Recombinant SENP8, Z-RLRGG-aminoluciferin luminescence, 60 min; actives 40% (n = 6,200);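 active means mean inhibition across replicates above about 50%, limit read from the data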
SENP6 conf = confirmation of human SENP6 protease inhibitors; shares compounds with SENP7 block; inhibition, % at 12.5 µM; actives 58% (n = 6,200); AID 488915; recombinant SENP6, Z-RLRGG-aminoluciferin luminescence
SENP7 confirm = confirmation of human SENP7 protease inhibitors; recombinant SENP7, Z-RLRGG-aminoluciferin luminescence, 40 min; inhibition, % at 12.5 µM; shares compounds with SENP7 block; actives 69% (n = 6,200)
Casp3 select = selectivity test for SENP inhibitors: human caspase-3 inhibition | shares compounds with SENP7 block | purified caspase-3, Z-DEVD-aminoluciferin luminescence, 60 min | inhibition, % at 12.5 µM | actives 60% (n = 6,200) | AID 488918;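 active means mean inhibition above about 50%, limit read from the data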
Luc interf = luminescence interference (SENP counter-screen); inhibition, % at 12.5 µM; shares compounds with SENP7 block; actives 39% (n = 6,200); Pre-incubated SENP8/Z-RLRGG-aminoluciferin, luciferase luminescence interference;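 active means mean inhibition above about 50% when retested at one dose, limit read from the data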
Hits are given with their value; . = inactive; / = no result shown.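 How the source made its calls, unless noted: active means mean inhibition above about 50% in the one-dose retest (limit read from the data); inactive means the rest.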

SMILES	SENP8 block-1	SENP7 block	SENP6 block	UBC13 inh	SENP8 block-2	Apaf-1 inh	SENP8 conf	SENP6 conf	SENP7 confirm	Casp3 select	Luc interf
C#CCn1c(S(=O)(=O)Cc2ccc(F)cc2)nc(-c2ccccc2)c1-c1ccccc1	.	.	.	.	.	.	/	/	/	/	/
N#C/C(=N\Nc1cccc([N+](=O)[O-])c1)C(=O)c1ccc(Br)cc1	60	.	72	.	.	.	.	66	.	.	59
COc1cc(Cc2ccc(N)c(OC)c2)ccc1N	.	.	.	.	.	.	/	/	/	/	/
Cc1ccc(OCC(O)CNC(C)c2ccccc2)cc1C (centres undefined)	.	.	.	.	.	.	/	/	/	/	/
Nc1nc(-c2ccc3c(c2)CCCC3)c(CC(=O)O)s1	.	.	.	.	.	.	/	/	/	/	/
Cc1cccc(/C(N)=N/OC(=O)c2ccco2)c1	84	91	92	.	.	.	91	92	101	94	86
O=c1c2ccccc2nnn1COc1cccc(Cl)c1	.	.	58	.	.	.	.	58	.	.	.
CCCc1[nH]n(-c2nc3ccccc3s2)c(=O)c1C=NCCN1CCOCC1	.	.	51	.	.	.	56	.	52	60	55
CSc1ccc(/C=N/NC(=O)c2cccc(O)c2)cc1	75.0	90.0	91.3	.	.	.	.	81.3	95.7	86.1	83.1
O=C(O)c1cc(N/N=C/c2cccs2)ccc1Cl	.	.	.	.	/	.	/	/	/	/	/
Cc1ccc(NC2CCCN(C(=O)c3ccoc3C)C2)cc1C (centres undefined)	.	.	.	.	.	.	/	/	/	/	/
CN(C)CCSc1nc2cc(S(=O)(=O)N3CCCCC3)ccc2o1	.	.	.	.	.	.	/	/	/	/	/
Cc1nnc(SCC(=O)N2CCN(c3ccccc3F)CC2)n1C1CC1	.	.	.	.	.	.	/	/	/	/	/
CN(Cc1ccccc1)C(=O)[C@@H]1CCCN1C(=O)[C@@H]1CCCN1C(=O)c1cccc2ccccc12	/	/	/	/	.	/	/	/	/	/	/
CCC(C)NC(=O)CNC(=O)c1nn(-c2ccc(OC)cc2OC)c(=O)c2ccccc12 (centres undefined)	.	.	.	.	.	.	/	/	/	/	/
Cc1ccccc1-c1nnc(SCc2ccccc2F)o1	.	.	57	.	.	.	.	.	73	.	.
CCOC(=O)C/C(=N\Nc1ncnc2ccccc12)c1ccccc1	.	.	.	.	.	.	/	/	/	/	/
CCCc1nc(SCC(=O)N2CCc3ccccc3C2)c2ccccc2n1	.	98	.	.	.	.	.	.	.	.	.
Cc1occc1C(=O)Nc1ccc2c(c1)OCO2	54	80	84	.	.	.	64	63	89	90	74
Cc1cccc(C)c1NC(=O)c1cnn(-c2ccccc2)c1C	.	.	.	.	.	.	/	/	/	/	/
O=C(Nc1ccc(F)cc1F)c1ccc2c(=O)n3c(nc2c1)CCC3	.	61	64	.	.	.	.	52	80	86	.
Cc1ccc(-c2noc(-c3ccccc3Br)n2)cc1	80.0	89.9	76.2	.	.	.	64.2	64.1	84.6	70.2	64.7
CC1=NN(C(N)=S)C(=O)C1N=Nc1ccccc1C(=O)O (centres undefined)	.	.	.	.	.	.	/	/	/	/	/
COc1ccc(S(=O)(=O)NC2(C(F)(F)F)NC(=O)N(CCc3ccccc3)C2=O)cc1 (centres undefined)	.	.	.	.	.	.	/	/	/	/	/
c1cn2cc(-c3ccc4c(c3)OCO4)nc2s1	50	64	73	.	.	.	59	56	85	79	72
SMILES	SENP8 block-1	SENP7 block	SENP6 block	UBC13 inh	SENP8 block-2	Apaf-1 inh	SENP8 conf	SENP6 conf	SENP7 confirm	Casp3 select	Luc interf
CN1CCN(c2ccccc2NC(=O)c2ccc(-c3ccc(Br)cc3)o2)CC1	.	.	.	.	.	.	/	/	/	/	/
COc1ccccc1OCCCC(=O)Nc1nccs1	.	.	.	.	.	.	/	/	/	/	/
COc1ccc(/C(C)=N/N2CCCCC2)c(O)c1	.	.	.	.	.	.	/	/	/	/	/
COc1ccc(-c2cc3nc[nH]c(=O)c3s2)cc1	.	.	.	.	.	.	/	/	/	/	/
COc1cccc(C(=O)Nc2ccc3c(c2)OCO3)c1OC	.	.	55.1	.	.	.	.	.	73.0	73.0	54.1
COc1ccc(C(=O)c2cc3cccc(OC)c3o2)cc1	82	83	84	.	.	.	88	86	97	76	66
Cc1ccc(-c2nnc(COC(=O)c3cccs3)o2)cc1	71.4	72.4	77.6	.	.	.	79.6	77.6	94.1	77.7	68.9
CCOC(=O)/C(=N\Nc1ncnc2ccccc12)c1ccc(C)cc1	61.6	.	60.8	.	.	.	.	56.1	77.6	.	.
Cc1ccc(C(=O)c2cc3ccccc3o2)cc1C	69	76	82	.	.	.	.	72	53	.	.
Cc1ccc(-c2nc3cccnc3s2)cc1NS(C)(=O)=O	.	.	.	.	.	.	/	/	/	/	/
CCN(CC)S(=O)(=O)c1ccc(N=Nc2c(N)[nH]c(=O)[nH]c2=O)cc1	.	.	51.6	.	43.3	.	.	.	.	.	.
Cc1ccsc1/C=N/n1cnc2sc(C)c(C)c2c1=O	.	.	70	.	.	.	.	.	.	.	.
Nc1cccc2c1C(=O)N(CCOc1ccccc1F)C2=O	72.9	73.0	83.1	.	.	.	79.2	79.8	95.2	78.7	82.9
Cc1occc1C(=O)Nc1cccc(C(=O)O)c1	91	96	96	.	.	.	95	95	101	72	93
COc1cc(C2C(C(=O)c3ccc(C)o3)=C(O)C(=O)N2CCCn2ccnc2)cc(OC)c1OC (centres undefined)	.	.	.	.	.	.	/	/	/	/	/
COc1cc(NC(=O)N2CCc3nc(Nc4cc(Cl)cc(Cl)c4)ncc3C2)cc(OC)c1OC	/	/	/	/	.	/	/	/	/	/	/
COc1ccc(Nc2nc3ccccc3s2)cc1	62	69	75	.	.	.	66	66	89	50	.
Nc1ccc(-c2nc3cc([N+](=O)[O-])ccc3o2)cc1	.	56	63	.	.	.	.	.	85	54	.
Cc1ccc(-c2nc(-c3ccncc3)no2)cc1C	79.4	78.0	84.9	.	.	.	53.3	58.4	76.4	65.5	.
